Measurements published in ChEMBL document CHEMBL2346560, “Structure and function of a potent lipopolysaccharide-binding antimicrobial and anti-inflammatory peptide” (J Med Chem, 2013).
≈ marks a conversion by molar mass, not a printed value. Bridge positions count the residues as written; N and C are the ends. Peptide text beside a SMILES is read from it.

What was measured:
Escherichia coli [1] = assay: Bactericidal activity against Escherichia coli ATCC 25922 at MIC after 5 mins by colony counting assay (reference value: 47.7 CFU); format: functional
RAW264.7 [2] = assay: Antiinflammatory activity in mouse RAW264.7 cells assessed as inhibition of LPS-induced NO production at 10 ug/mL after 24 hrs by spectrophotometric analysis relative to control; format: functional; details: RAW264.7, 24 h
How it was run: (§1)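 RAW 264.7 cells (1 × 10^7) in RPMI-1640 with 10% FBS and penicillin/streptomycin were treated with peptide (2.5, 5, 10, 20 µg/mL) with or without LPS (E. coli 055:B5, 100 ng/mL) for 24 h. Medium nitrite was measured with Griess reagent at A540 against a NaNO2 standard curve. Control was LPS alone. Mean ± SEM of three separate experiments.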

RAW264.7 [3] = assay: Antiinflammatory activity in mouse RAW264.7 cells assessed as inhibition of LPS-induced IL6 production at 20 ug/mL after 24 hrs by ELISA relative to control; format: functional; details: RAW264.7, 24 h
How it was run: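 RAW 264.7 cells (2 × 10^5) were plated and allowed to adhere. They were given peptide (2.5, 5, 10, 20 µg/mL) with or without LPS (E. coli 055:B5, 20 ng/mL) for 24 h. Supernatant TNF-α, IL-6 and MCP-1 were measured by ELISA at A450. Controls were LPS alone and untreated cells. Mean ± SEM of three separate experiments.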

Escherichia coli [4] = assay: Antibacterial activity against ampicillin, benzylpencillin-resistant Escherichia coli 08A852 after 16 hrs by broth dilution method; format: functional; details: 08A852, 16 h
How it was run: (§2)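 MIC read-out, reported in µg/mL with µM equivalents. Each value is the mean of three independent experiments, each run in duplicate.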

Pseudomonas aeruginosa [5] = assay: Antibacterial activity against Pseudomonas aeruginosa ATCC 27853 treated with NaCl after 16 hrs by broth dilution method; format: functional; details: ATCC 27853, 16 h
How it was run: (§3)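 Salt sensitivity of the MIC. Peptide was tested in water, NaCl, CaCl2, MgCl2 or PBS (Na2HPO4-NaH2PO4, pH 7.4), with every salt at 150 mM. Values are means of three independent experiments, each run in duplicate.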

RAW264.7 [6] = assay: Cytotoxicity against mouse RAW264.7 cells at 100 ug/mL after 24 hrs by MTT assay relative to control; format: cell-based; details: raw264.7, 24 h
RAW264.7 [7] = assay: Antiinflammatory activity in mouse RAW264.7 cells assessed as inhibition of LPS-induced TLR4 expression preincubated for 1 hr prior to LPS-challenge measured after 3 hrs by Western blotting analysis; format: functional, cell-based
How it was run: (§4)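 RAW 264.7 cells (1 × 10^6/well) were serum-starved in RPMI-1640 for 16 h. They were pretreated with peptide (0, 5, 10, 20 µg/mL) for 1 h, then given LPS (E. coli 055:B5, 0 or 100 ng/mL) for 3 h. Cells were washed in ice-cold PBS, and cytoplasmic or nuclear fractions were blotted for TLR4, JNK, NF-κB p65 and β-actin. Control was LPS alone.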

Candida albicans [8] = assay: Antifungal activity against ampicillin, benzylpencillin-resistant Candida albicans 08022821 after 16 hrs by broth dilution method; format: functional; details: Candida albicans, 08022821, 16 h; how it was run: as §2
Escherichia coli [9] = assay: Antibacterial activity against Escherichia coli ATCC 25922 treated with MgCl2 after 16 hrs by broth dilution method; format: functional; details: ATCC 25922, 16 h; how it was run: as §3
Staphylococcus aureus [10] = assay: Antibacterial activity against Staphylococcus aureus ATCC 2592 after 16 hrs by broth dilution method; format: functional; details: ATCC 2592, 16 h; how it was run: as §2
Escherichia coli [11] = assay: Bactericidal activity against Escherichia coli ATCC 25922 at 5 times MIC after 20 mins by colony counting assay (reference value: 79.3 CFU); format: functional
Escherichia coli [12] = assay: Antibacterial activity against Escherichia coli ATCC 25922 treated with PBS after 16 hrs by broth dilution method; format: functional; details: ATCC 25922, 16 h; how it was run: as §3
Pseudomonas aeruginosa [13] = assay: Antibacterial activity against ampicillin, benzylpencillin-resistant Pseudomonas aeruginosa 08031014 after 16 hrs by broth dilution method; format: functional; details: Pseudomonas aeruginosa, 08031014, 16 h; how it was run: as §2
RAW264.7 [14] = assay: Antiinflammatory activity in mouse RAW264.7 cells assessed as inhibition of LPS-induced NO production at 5 ug/mL after 24 hrs by spectrophotometric analysis relative to control; format: functional; details: RAW264.7, 24 h; how it was run: as §1
Staphylococcus aureus [15] = assay: Antibacterial activity against Staphylococcus aureus ATCC 2592 treated with PBS after 16 hrs by broth dilution method; format: functional; details: ATCC 2592, 16 h; how it was run: as §3
Escherichia coli [16] = assay: Bactericidal activity against Escherichia coli ATCC 25922 at 5 times MIC after 40 mins by colony counting assay (reference value: 131.7 CFU); format: functional
Escherichia coli [17] = assay: Antibacterial activity against ampicillin, benzylpencillin-resistant Escherichia coli 08A866 after 16 hrs by broth dilution method; format: functional; details: 08A866, 16 h; how it was run: as §2
Staphylococcus aureus [18] = assay: Antibacterial activity against Staphylococcus aureus ATCC 2592 treated with water after 16 hrs by broth dilution method; format: functional; details: ATCC 2592, 16 h; how it was run: as §3
Candida albicans [19] = assay: Antifungal activity against Candida albicans ATCC 2002 treated with CaCl2 after 16 hrs by broth dilution method; format: functional; details: ATCC 2002, 16 h; how it was run: as §3
Escherichia coli [20] = assay: Bactericidal activity against Escherichia coli ATCC 25922 at MIC after 120 mins by colony counting assay (reference value: 1868.3 CFU); format: functional
RAW264.7 [21] = assay: Cytotoxicity against mouse RAW264.7 cells at >25 ug/mL after 24 hrs by MTT assay; format: cell-based; details: raw264.7, 24 h
Staphylococcus aureus [22] = assay: Antibacterial activity against ampicillin, benzylpencillin-resistant Staphylococcus aureus 08A865 after 16 hrs by broth dilution method; format: functional; details: 08A865, 16 h; how it was run: as §2
RAW264.7 [23] = assay: Antiinflammatory activity in mouse RAW264.7 cells assessed as inhibition of LPS-induced NO production after 24 hrs by spectrophotometric analysis; format: functional, cell-based; how it was run: as §1
RAW264.7 [24] = assay: Antiinflammatory activity in mouse RAW264.7 cells assessed as inhibition of LPS-induced NO production at 2.5 ug/mL after 24 hrs by spectrophotometric analysis relative to control; format: functional; details: RAW264.7, 24 h; how it was run: as §1
Candida albicans [25] = assay: Antifungal activity against Candida albicans ATCC 2002 treated with NaCl after 16 hrs by broth dilution method; format: functional; details: ATCC 2002, 16 h; how it was run: as §3
Escherichia coli [26] = assay: Antibacterial activity against Escherichia coli ATCC 25922 treated with CaCl2 after 16 hrs by broth dilution method; format: functional; details: ATCC 25922, 16 h; how it was run: as §3
RAW264.7 [27] = assay: Cytotoxicity against mouse RAW264.7 cells at 50 ug/mL after 24 hrs by MTT assay relative to control; format: cell-based; details: raw264.7, 24 h
Escherichia coli [28] = assay: Antibacterial activity against Escherichia coli ATCC 25922 treated with water after 16 hrs by broth dilution method; format: functional; details: ATCC 25922, 16 h; how it was run: as §3
RAW264.7 [29] = assay: Antiinflammatory activity in mouse RAW264.7 cells assessed as inhibition of LPS-induced TLR4 expression at 20 ug/mL preincubated for 1 hr prior to LPS-challenge measured after 3 hrs by Western blotting analysis relative to LPS-treated control; format: functional; how it was run: as §4
RAW264.7 [30] = assay: Cytotoxicity against mouse RAW264.7 cells at <25 ug/mL after 24 hrs by MTT assay; format: cell-based; details: raw264.7, 24 h
Escherichia coli [31] = assay: Bactericidal activity against Escherichia coli ATCC 25922 at MIC after 10 mins by colony counting assay (reference value: 58.3 CFU); format: functional
Pseudomonas aeruginosa [32] = assay: Antibacterial activity against Pseudomonas aeruginosa ATCC 27853 treated with MgCl2 after 16 hrs by broth dilution method; format: functional; details: ATCC 27853, 16 h; how it was run: as §3
Pseudomonas aeruginosa [33] = assay: Antibacterial activity against Pseudomonas aeruginosa ATCC 27853 treated with water after 16 hrs by broth dilution method; format: functional; details: ATCC 27853, 16 h; how it was run: as §3

Structure (SMILES): CC[C@H](C)[C@H](NC(=O)[C@H](Cc1cnc[nH]1)NC(=O)[C@H](CO)NC(=O)[C@@H](NC(=O)[C@@H](NC(=O)[C@@H](NC(=O)[C@@H](NC(=O)[C@H](CCCNC(=N)N)NC(=O)[C@H](CC(C)C)NC(=O)[C@H](CCCCN)NC(=O)[C@H](CCC(=O)O)NC(=O)[C@H](CCCCN)NC(=O)[C@H](CC(C)C)NC(=O)[C@H](CCCCN)NC(=O)[C@@H]1CSSC[C@H](NC(=O)[C@H](CCCCN)NC(=O)[C@@H](N)CCCNC(=N)N)C(=O)N[C@@H](CC(N)=O)C(=O)N[C@@H](Cc2ccccc2)C(=O)N[C@@H](CC(C)C)C(=O)N1)[C@@H](C)O)C(C)C)[C@@H](C)CC)[C@@H](C)O)C(=O)N[C@@H](CC(=O)O)C(=O)N[C@@H](CCCCN)C(=O)N[C@H](C(=O)N[C@@H](CC(C)C)C(=O)N[C@@H](CCCNC(=N)N)C(=O)N1CCC[C@H]1C(=O)N[C@@H](CCC(N)=O)C(=O)NCC(=O)O)C(C)C (H-RKCNFLCKLKEKLRTVITSHIDKVLRPQG-OH; disulfide 3-7)
- CFU (Escherichia coli [1]): 37.3
- inhibition at 10 µg/mL (RAW264.7 [2]): 50%
- inhibition at 20 µg/mL (RAW264.7 [3]): 86%
- MIC (Escherichia coli [4]): 1.37 µM (≈ 4.69 µg/mL)
- MIC (Pseudomonas aeruginosa [5]): 9.38 µg/mL (≈ 2.74 µM)
- Activity (RAW264.7 [6]): 3.3%
- inhibition (RAW264.7 [7]): Dose-dependent effect
- MIC (Candida albicans [8]): 2.74 µM (≈ 9.38 µg/mL)
- MIC (Escherichia coli [9]): 2.35 µg/mL (≈ 0.686 µM)
- MIC (Staphylococcus aureus [10]): 2.74 µM (≈ 9.38 µg/mL)
- CFU (Escherichia coli [11]): 0
- MIC (Escherichia coli [12]): 2.35 µg/mL (≈ 0.686 µM)
- MIC (Pseudomonas aeruginosa [13]): 10.9 µM (≈ 37.5 µg/mL)
- inhibition at 5 µg/mL (RAW264.7 [14]): 30%
- MIC (Staphylococcus aureus [15]): 4.69 µg/mL (≈ 1.37 µM)
- CFU (Escherichia coli [16]): 0
- MIC (Escherichia coli [17]): 2.74 µM (≈ 9.38 µg/mL)
- MIC (Staphylococcus aureus [18]): 9.38 µg/mL (≈ 2.74 µM)
- MIC (Candida albicans [19]): 2.35 µg/mL (≈ 0.686 µM)
- CFU (Escherichia coli [20]): 0
- Activity (RAW264.7 [21]): Toxic
- MIC (Staphylococcus aureus [22]): 2.74 µM (≈ 9.38 µg/mL)
- inhibition (RAW264.7 [23]): Dose-dependent effect
- inhibition at 2.5 µg/mL (RAW264.7 [24]): 17%
- MIC (Candida albicans [25]): 2.35 µg/mL (≈ 0.686 µM)
- MIC (Escherichia coli [26]): 2.35 µg/mL (≈ 0.686 µM)
- Activity (RAW264.7 [27]): 2.7%
- MIC (Escherichia coli [28]): 4.69 µg/mL (≈ 1.37 µM)
- inhibition at 20 µg/mL (RAW264.7 [29]): 85%
- Activity (RAW264.7 [30]): Non-toxic
- CFU (Escherichia coli [31]): 23.7
- MIC (Pseudomonas aeruginosa [32]): 18.8 µg/mL (≈ 5.48 µM)
- MIC (Pseudomonas aeruginosa [33]): 18.8 µg/mL (≈ 5.48 µM)
